Rows were chosen to be rich in hits. Some 5.2% of all compounds tested hit in one or more screens of this group.
Ecoli tolC = growth inhibitors of E. coli tolC mutant, primary screen, strain BW25113 ΔtolC::kan, 384-well; actives 2.2% (n = 65,000); OD615; growth inhibition, % at 10 µM (by protocol);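 active means growth inhibition at or above a cutoff equal to the mean over every tested compound plus 3 SD, cut at about 60% in these data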;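 further: growth measured after 20 h incubation at 37 °C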
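Test system – E. coli BW25113 ΔtolC::kan, tolC deletion mutant strain · Detection – OD at 615 nm · Buffer or medium – LB with kanamycin 50 µg/mL · Times – 20 h compound exposure of bacteria at 37 °C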
WNV protease inh = inhibitors of WNV NS2B-NS3 protease, primary screen, biochemical, fluorogenic substrate. Genome polyprotein (West Nile virus), P06935. fluorogenic substrate Ex360/Em465; active compounds read low. z-score (concentration not given with the values). actives 0.18% (n = 65,000). AID 577, 2007; in the data active means z-score below about -3
Target sequence (P06935 1371-1501 limits assumed): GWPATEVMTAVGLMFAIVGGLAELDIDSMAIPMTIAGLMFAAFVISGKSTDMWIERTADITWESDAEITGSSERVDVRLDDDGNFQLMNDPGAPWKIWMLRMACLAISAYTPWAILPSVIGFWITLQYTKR
Target sequence (P06935 1502-1679 limits assumed): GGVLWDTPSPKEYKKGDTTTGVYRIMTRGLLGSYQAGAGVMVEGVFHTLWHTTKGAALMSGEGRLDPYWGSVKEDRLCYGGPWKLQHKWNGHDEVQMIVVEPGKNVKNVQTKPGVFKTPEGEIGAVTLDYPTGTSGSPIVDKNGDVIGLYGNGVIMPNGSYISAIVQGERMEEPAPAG
Ecoli WT expand = growth inhibitors of wild-type E. coli, primary screen, strain BW25113, expanded library, OD600; OD600 absorbance; growth inhibition, % at 100 µM; actives 0.15% (n = 98,000); AID 710, 2007;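 active means growth inhibition above about 50% at one test dose, limit read from the data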;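 further: growth measured after 20 h incubation at 37 °C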
M1 antag = antagonists of rat M1 muscarinic receptor. actives 3.4% (n = 64,000). B-score at 10 µM. CHO-M1 cells, Fluo-4 calcium, ACh EC80 antagonist mode; active compounds read low. Muscarinic acetylcholine receptor M1 (Rattus norvegicus), P08482;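 active means calcium fluorescence response, raw or row-and-column corrected B-score, differing from the plate sample mean either way at a set confidence level, mostly lower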
AP complement = alternative complement pathway inhibitors, primary screen, biochemical, ELISA, human serum, orthogonally pooled compounds; LPS-coated ELISA, C3 deposition; tested in compound mixtures; inhibition, % at 5 µM; actives 0.08% (n = 62,000);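 active means inhibition above 30% in each of the two pooled mixtures holding the compound, so the lower value exceeds 30%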;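 further: 0% = serum in Mg-EGTA without compound and 100% = EDTA serum blank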
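Test system: human serum complement alternative pathway, C3 deposition onto LPS / Medium: Mg2+-EGTA GVB++ buffer containing human serum at 1:15 dilution / Probe or stimulus: Plate-bound LPS / Times: 1 h at 37 °C / Signal: ELISA with HRP anti-human C3 antibody, TMB substrate, absorbance 450 nm / Measure: percent inhibition / Repeats: two pool placements per compound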
M1 agonist = M1 muscarinic receptor agonists, primary screen, CHO-M1 cells, Fluo-4 calcium, agonist mode; Muscarinic acetylcholine receptor M1; AID 626, 2007; Fluo-4 calcium fluorescence; active compounds read high; B-score at 10 µM; actives 3% (n = 64,000);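 active means fluorescence rise, raw or as B-score row- and column-corrected plate score, outside the 99.7% band of its plate's samples, either direction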
M1 agonist conf = rat M1 muscarinic receptor agonists, confirmation, CHO-M1 cells, Fluo-4 calcium, duplicate retest. AID 1488, 2009. Fluo-4 calcium fluorescence, agonist mode; actives lie on both sides. fluorescence change (max-min) at 10 µM. actives 19% (n = 1,700). shares compounds with M1 agonist;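 active means fluorescence change differs from the solvent-only DMSO control mean at a set confidence level in both duplicate runs; inconclusive means differs from solvent-only control mean in just one of two runs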;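 further: an EC20 dose of acetylcholine follows compound addition during the same imaging run; raw fluorescence intensity difference in instrument units with no normalization to controls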
M4 agonist ctr = agonist activity at rat M4 receptor, confirmation, counter-screen for M1 allosteric modulator project, cell-based, agonist mode. shares compounds with M1 agonist. CHO M4/Gqi5 cells, Fluo-4 calcium fluorescence; actives lie on both sides. fluorescence change (max-min) at 10 µM. actives 9% (n = 1,700);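 active means fluorescence change differing from the plate's solvent-only control wells at 99.7% confidence in both duplicates, whether higher or lower; inconclusive means differs from solvent controls in only one of two duplicates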
The depositor's hits bear a star; ? = inconclusive; . = no result given.

SMILES	Ecoli tolC	WNV protease inh	Ecoli WT expand	M1 antag	AP complement	M1 agonist	M1 agonist conf	M4 agonist ctr
Cn1c(C(=O)N2CCN(c3ccccn3)CC2)cc2c(=O)n(C)c3ccccc3c21	4.3	1.68	.	-0.431	-0.6	2.13	.	.
O=C(N1CCOCC1)C1(c2ccccc2)CCCCC1	0.0	0.48	5.0	0.166	-0.9	-0.178	.	.
Cc1cccc(N2CCN(C(=O)C3CCN(S(=O)(=O)c4cccc5cccnc45)CC3)CC2C)c1 (stereo not given)	4.2	-0.00275	2.0	-1.85	14.6	8.62*	-11.6	?
Cc1ccc2c(c1)c1nc3ccccc3nc1n2CCN1CCOCC1	35.0	-0.35	3.0	-0.0204	7.2	7.15*	-9.02	-21.1
CCOC(=O)Cc1c(C)nc2c(C#N)c[nH]n2c1=O	.	.	-3.0	.	.	.	.	.
Cc1[nH]nc2c1C1(CCN(C(=O)c3ccccc3)CC1)C(C#N)=C(N)O2	-9.3	0.38	2.0	0.162	0.4	22.8*	-12.4	-28.8
O=C(c1ccc(S(=O)(=O)N2CCCCC2)cc1)N1CCCc2ccccc21	12.9	0.35	1.0	0.898	8.3	0.00168	.	.
CCN1CC=C2C(C#N)=C(N)C(C#N)(C#N)C(CCc3ccccc3)C2C1 (stereo not given)	4.0	-0.86	-4.0	-2.47*	5.1	32.2*	247*	?
O=C(Nc1nccs1)C12CC3CC(C1)CC(C(=O)Nc1nccs1)(C3)C2	19.5	-1.11	1.0	-0.307	-0.3	4.03*	?	-39.5
COc1ccccc1C(=O)NC(=Nc1nc2ccccc2o1)NC(=O)c1ccccc1OC	-3.9	-1.58	-5.0	-0.456	.	6.44*	?	-50.1
CN(C)S(=O)(=O)c1cccc(C(=O)OCC(=O)Nc2sccc2C(N)=O)c1	20.8	-0.21	-8.0	-3.33*	-25.2	8.76*	?	-69.3*
COc1cccc(C(=O)OCn2nnc3ccccc3c2=O)c1	5.5	0.58	2.0	-0.135	10.6	2.21*	-25.5	-21.4
Cc1ccc(/C=c2\s/c(=C(/C#N)C(=O)N3CCCC3)n(Cc3ccco3)c2=O)s1	13.4	-0.46	-24.0	-0.0884	-2.6	2.97*	1.97	3.25
CCn1c(COc2cccc(OC)c2)nnc1SCC(=O)Nc1cccc(OC)c1	15.6	1.34	8.0	-0.912	14.4	3.03*	-21.5	-32.6
C=CCn1c(NC(=O)c2ccccc2Cl)c(C#N)c2nc3ccccc3nc21	84.0*	-1.32	0.0	-0.973	9.7	6.85*	30.1	2.63
O=C(CCCCCn1c(=S)[nH]c2cc3c(cc2c1=O)OCO3)N1CCN(Cc2ccccc2)CC1	11.8	-0.15	-11.0	-0.471	13.3	-0.049	.	.
CC(=O)CSc1ncnc2nc[nH]c12	-20.7	0.88	2.0	-0.0261	9.1	0.623	.	.
CC(=O)c1ccc(N2C(=O)C3C(C2=O)C(C(=O)c2ccc(Cl)cc2)N2CCCC32)cc1 (stereo not given)	0.8	-1.4	-7.0	-1.36	2.7	29.3*	334*	470*
COc1ccc(-c2noc(CSc3nc4ccccc4c(=O)n3-c3ccc(C)cc3)n2)cc1	.	.	-24.0	.	.	.	.	.
Cc1ccc(NC(=O)CSCC(=O)N2c3ccccc3CCc3ccccc32)cc1	.	.	-27.0	.	.	.	.	.
O=C(C1CCN(c2nnc(-n3cccc3)s2)CC1)N1CCN(Cc2ccc3c(c2)OCO3)CC1	2.9	0.96	-1.0	-1.31	-4.7	-2.61*	-11.7	-61.6
CCn1c(COc2ccccc2C)nnc1SCC(=O)CC(=O)Nc1ccccc1	24.3	1.31	16.0	2.7*	-5.1	3.26*	?	-54.2
Cn1cc(C(=O)NCCc2ccccc2)c(=O)c2cc(S(=O)(=O)N3CCOCC3)ccc21	-10.7	-1.08	.	0.221	14.2	0.153	.	.
C=C(C)CN1CCN(c2c(CCC#N)c(C)c(C#N)c3nc4ccccc4n23)CC1	-0.3	0.11	-3.0	0.0647	.	5.7*	7.39	0.765
CCCCn1c(SCC(=O)Nc2nnc(C)s2)nnc1-c1ccoc1C	25.9	-0.46	0.0	-0.396	-0.9	3.24*	?	-37.6
SMILES	Ecoli tolC	WNV protease inh	Ecoli WT expand	M1 antag	AP complement	M1 agonist	M1 agonist conf	M4 agonist ctr
NC(=O)NC(Cc1ccccc1)C(=O)O (stereo not given)	-9.1	-0.47	.	0.142	-0.2	0.69	.	.
COC(=O)c1cc(NC(=O)C2COc3ccccc3O2)ccc1Cl (stereo not given)	39.8	-1.4	4.0	-0.602	12.7	5.72*	-17.4	-33.1
Cc1ccc(NCC(=O)N/N=C/c2ccc(OC(=O)c3ccco3)cc2)cc1	.	.	-7.0	.	.	.	.	.
O=C(c1nn2c(C(F)(F)F)cc(-c3ccco3)nc2c1Br)N1CCCc2ccccc21	47.9	0.13	3.0	1.62	14.8	0.0425	.	.
COc1cc2c(C#N)c(N3CCN(c4ccccc4OC)CC3)nc(N)c2c(N)n1	18.9	-0.36	-1.0	-0.105	16.8	3.44*	-26.7*	-44.6
O=C(c1ccc(CS(=O)(=O)c2c(Cl)cccc2Cl)o1)N1CCN(c2ccccn2)CC1	14.3	-0.18	-4.0	-2.98*	14.1	3.36*	-15.7	-24.3
COc1ccccc1NS(=O)(=O)CC12CCC(CC1=O)C2(C)C (stereo not given)	-6.2	0.05	-5.0	0.0133	2.1	1.61	.	.
CN(C)CCCN(C(=O)c1cccs1)c1nc(-c2ccccc2)cs1	4.4	-0.59	7.0	-8.72*	8.2	13.7*	27.5	-23.9
O=C(Nc1ccc(S(=O)(=O)N2CCCC2)cc1)C1COc2ccccc2O1 (stereo not given)	15.8	-0.3	-2.0	-0.188	0.5	-0.256	.	.
Cc1ccc2cc(CN(Cc3ccco3)C(=O)NCc3ccccc3)c(=O)[nH]c2c1C	1.4	0.21	-4.0	-0.0404	5.8	-0.0246	.	.
O=C(CCn1c(=S)[nH]c2cc3c(cc2c1=O)OCO3)NCCN1CCCC1	-11.5	-0.24	.	-0.381	5.5	0.115	.	.
Cc1cccc(N2CCN(C(=O)C3CCN(c4nnc(-n5cccc5)s4)CC3)CC2C)c1 (stereo not given)	23.4	-0.4	-18.0	-1.63	5.1	16*	?	-48.2
CCOC(=O)c1c(C)[nH]c(C(=O)Cn2nnc(-c3ccccc3Cl)n2)c1C	-9.3	-0.12	-2.0	0.663	-15.2	0.732	.	.

Compound activity (PubChem BioAssay)
